bIAP inh = bovine intestinal alkaline phosphatase inhibitors, primary screen, selectivity assay for TNAP inhibitor project, biochemical, bovine IAP, CDP-star luminescence. alkaline phosphatase, intestinal [Bos taurus]. inhibition, % at 20 µM. 190,000 tested, under 10 active. purified bovine IAP, 30 min;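 active means over 50% inhibition of intestinal alkaline phosphatase at 20 µM in the single-dose screen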
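Assay system – bovine IAP enzyme · Quantity – bovine IAP at 1/65,000,000 final dilution · Detection – CDP-star luminescence signal · Times – 30 min reaction at room temperature · Also added – CDP-star substrate at 30 µM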
hIAP block = human IAP inhibitors, primary screen, biochemical, luminescence, uHTS | 0.12% of 330,000 active | AID 2544, 2010 | purified IAP, CDP-Star luminescence, 30 min | inhibition, % at 10 µM;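 active means inhibition reaching a set limit with compound at 10 µM in the primary screen, cut at about 35% in these data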;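 further: plate controls were DMSO wells with enzyme for no effect and no-enzyme buffer wells for full effect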
Target sequence (P09923 whole entry, looked up): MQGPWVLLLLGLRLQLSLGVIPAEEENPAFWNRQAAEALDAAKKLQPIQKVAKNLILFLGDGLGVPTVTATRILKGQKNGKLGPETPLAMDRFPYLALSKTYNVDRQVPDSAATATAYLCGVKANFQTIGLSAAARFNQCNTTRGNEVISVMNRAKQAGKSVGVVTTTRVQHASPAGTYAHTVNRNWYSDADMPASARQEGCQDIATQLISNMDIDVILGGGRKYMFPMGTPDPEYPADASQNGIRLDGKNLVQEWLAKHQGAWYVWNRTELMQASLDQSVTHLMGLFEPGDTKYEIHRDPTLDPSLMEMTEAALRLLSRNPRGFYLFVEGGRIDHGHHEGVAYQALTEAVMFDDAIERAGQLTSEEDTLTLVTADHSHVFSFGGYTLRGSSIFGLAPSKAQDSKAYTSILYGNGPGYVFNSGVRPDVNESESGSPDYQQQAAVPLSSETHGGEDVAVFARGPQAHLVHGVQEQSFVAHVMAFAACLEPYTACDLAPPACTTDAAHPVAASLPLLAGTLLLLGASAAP
hIAP activ = human IAP activators, primary screen, biochemical, luminescence, uHTS. Intestinal-type alkaline phosphatase (Homo sapiens), P09923. purified human IAP, CDP-Star luminescence, 30 min; active compounds read high; 1 = vehicle-only enzyme, 0 = enzyme-free background. activation factor at 10 µM. 0.16% of 330,000 active. AID 2524, 2010;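 active means activation factor of the enzyme at least 2-fold when tested at 20 µM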
mIAP inh = inhibitors of mouse IAP, primary screen, biochemical, luminescence, uHTS; 0.2% of 330,000 active; inhibition, % at 10 µM; AID 2806, 2010; intestinal alkaline phosphatase [Mus musculus]; purified mouse IAP, CDP-Star luminescence, 30 min;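 active means inhibition of at least 40% at 10 µM in the primary screen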;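 further: plate controls were DMSO with enzyme for no effect and no enzyme wells for full effect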
bIAP activator = bovine intestinal alkaline phosphatase activators, primary screen, biochemical, bovine IAP, CDP-star luminescence. activation factor at 20 µM. alkaline phosphatase, intestinal [Bos taurus]. purified bovine IAP, 30 min; active compounds read high; fold of DMSO-control signal, blank-subtracted. 0.17% of 200,000 active;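 active means activation factor of 2 or more at 20 µM, a signal rise over negative controls twice the positive control's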
mIAP act = activators of mouse IAP, primary screen, biochemical, luminescence, uHTS. activation factor at 10 µM. 0.24% of 330,000 active. AID 2805, 2010. muIAP, CDP-Star luminescence, 30 min; active compounds read high; 1 = vehicle-only enzyme signal, 0 = enzyme-free wells;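 active means activation factor of at least 2 at 20 µM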
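Assay system: mouse IAP enzyme; reagent: chemiluminescent substrate CDP-Star; dosing: test compounds delivered from DMSO solution; schedule: 30 min at room temperature; measured by: luminescence from enzymatic CDP-Star hydrolysis; controls: DMSO-only wells and no-enzyme negative control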
mIAP inh conf = inhibitors of mouse IAP, confirmation, biochemical, luminescence, single concentration | shares compounds with mIAP inh | purified mouse IAP, CDP-Star luminescence, 30 min | inhibition, % at 10 µM | 4.7% of 11,000 active | AID 434971, 2010;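 active means inhibition of at least 40% at 10 µM in either of the two replicates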;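 further: plate controls were DMSO wells with enzyme for no effect and buffer wells lacking enzyme for full effect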
Active calls of the source: *; i = inactive; . = no result shown. Sampled rows, rich in hits. Any-hit rate of the full collection: about 0.79%.

SMILES	bIAP inh	hIAP block	hIAP activ	mIAP inh	bIAP activator	mIAP act	mIAP inh conf
CCN1CCN(c2ccccc2NC(=O)C(C)Oc2ccc(C(C)=O)cc2)CC1 (stereo not given)	.	7	0.93	1	.	0.99	.
COc1ccc(Cc2nnc(SCC(=O)c3ccc4c(c3)OCO4)o2)cc1	.	8	0.92	9	.	0.91	.
O=C(/C=C/c1ccco1)NC(=S)Nc1cccc(C(=O)O)c1	.	17	0.83	48*	.	0.52	63*
CC(C)c1c(C(=O)N/N=C/c2ccc3c(c2)OCO3)nnn1-c1nonc1N	.	-10	1.1	2	.	0.98	.
COc1cccc(NC(=O)CN(C)S(=O)(=O)c2ccc3[nH]c(=O)oc3c2)c1	.	-11	1.1	42*	.	0.58	46*
CC(C)(C)NC(=O)C(c1ccc(F)cc1)N(Cc1ccco1)C(=O)CCC(=O)Nc1ccccn1 (stereo not given)	.	-3	1	1	.	0.99	.
C[C@H](CO)N1C[C@H](C)[C@@H](CN(C)C(=O)NC2CCCCC2)Oc2ccc(NC(=O)NC3CCCCC3)cc2C1=O	.	4	0.96	-93	.	1.9	.
C#CCOCCOCCOCCNc1nc(N2CCN(C(=O)CCCCCCCCCCNC(=O)Cn3cc(CCCCCN)nn3)CC2)nc(N2CCN(C(=O)CCCCCCCCCCNC(=O)[C@H]([C@@H](C)CC)n3cc(CCCCN=C(N)N)nn3)CC2)n1	.	-19	1.2	i	.	9.7*	i
CCc1ccc(NC(=O)NCC2CCN(Cc3cccc(Cl)c3)CC2)cc1	.	-54	1.5	-209	.	3.1*	-120
COC(=O)c1ccc(NC(=S)NC2CC2)cc1	-2	9	0.91	-6	1	1.1	.
CCOC(=O)CC1NCCc2c1[nH]c1ccc(OC)cc21 (stereo not given)	.	-14	1.1	-5	.	1.1	.
CCc1ccccc1NC(=O)CSc1nc2n[nH]c(C)c2c(=N)n1-c1ccc(OC)cc1	7	.	.	.	0.9	.	.
CC1=C(C(=O)NC2CCCc3c2cnn3-c2cc(F)cc(F)c2)OCCO1 (stereo not given)	.	-17	1.2	6	.	0.94	.
O=c1ccc2cc3c([nH]c4ccc(Br)cc43)oc-2c1O	2	25	0.75	48*	1	0.52	44*
COc1cc2c(ccc3cc(OC)c(OC)c(O)c32)cc1O	.	6	0.94	50*	.	0.49	58*
Cc1c(NC(=O)C(=O)/C=C(\O)c2ccc(Br)cc2)c(=O)n(-c2ccccc2)n1C	-1	9	0.91	10	1	0.9	.
O=C(NCCCc1ccccc1)Nc1ccccc1	2	-1	1	-35	1	1.3	.
COc1ccc(/C(C)=N/NC(=S)NCCc2ccccc2)c(O)c1	.	-82	1.8	3	.	0.97	.
COc1ccc(N=C2NC(=O)/C(=C/c3ccco3)S2)cc1	.	10	0.9	25	.	0.75	.
N#C/C(=C\c1coc2ccc(O)cc2c1=O)C(=O)Nc1nc2ccccc2s1	.	2	0.98	60*	.	0.4	64*
Cc1cc(C(=O)CN2C(=O)NC(c3ccccc3)(c3ccccc3)C2=O)c(C)n1Cc1ccccc1	-1	11	0.89	2	1	0.98	.
COC(=O)c1cc(O)cc(OC)c1Oc1cc(C)cc(O)c1C(=O)O	.	5	0.95	53*	.	0.47	67*
Cc1ccc(NC(=S)NC(NC(=O)c2ccccc2C)C(Cl)(Cl)Cl)c(C)c1 (stereo not given)	-5	-16	1.2	-212	1	3.1*	-211
CCCCN1CCNC[C@@H]1c1ccccc1	.	-6	1.1	2	.	0.98	.
O=C1CCc2cc(NS(=O)(=O)c3ccc([N+](=O)[O-])cc3)cc3c2N1CCC3	.	-3	1	8	.	0.92	.
SMILES	bIAP inh	hIAP block	hIAP activ	mIAP inh	bIAP activator	mIAP act	mIAP inh conf
COc1ccc(CNc2ncnc3c2[nH]c2ccccc23)cc1	.	-64	1.6	-206	.	3.1*	-171
C#CCOCCOCCOCCNc1nc(N2CCN(C(=O)Cn3cc(CCCN=C(N)N)nn3)CC2)nc(N2CCN(C(=O)[C@H]([C@@H](C)CC)n3cc(CCCCN)nn3)CC2)n1	.	8	0.92	-6	.	1.1	.
O=C(CCCN1C(=O)/C(=C\c2cccs2)SC1=S)Nc1cccc(C(=O)O)c1	0	8	0.92	3	1	0.97	.
CCc1cc2c3c(c1)C1(C(=O)N3C(C)(C)C=C2C)C(C#N)=C(N)Oc2[nH]c(=O)[nH]c(=O)c21 (stereo not given)	7	-13	1.1	-3	0.9	1	.
COc1cc(/C=C2\SC(=S)N(NC(=O)c3cccnc3)C2=O)ccc1O	.	30	0.7	35	.	0.65	.
C[C@H](CO)N1C[C@H](C)[C@@H](CN(C)S(=O)(=O)c2ccccc2)Oc2ccc(NC(=O)C3CC3)cc2C1=O	.	-32	1.3	-3	.	1	.
O=C(N/N=C/c1cc(Cl)cc([N+](=O)[O-])c1O)c1ccc2c(c1)OCO2	.	20	0.8	60*	.	0.4	68*
Cc1ccc(NC(=O)CSc2nnc(-c3ccco3)c(-c3ccco3)n2)cc1	2	10	0.91	64*	1	0.36	60*
COc1ccc(C)cc1S(=O)(=O)n1nc(C)cc1C	-8	-13	1.1	5	1.1	0.95	.
O=C(NCCCCc1ccccc1)Nc1cccc(F)c1	.	-18	1.2	-146	.	2.5*	-129
CCN(c1ccc(OC)cc1)S(=O)(=O)c1csc(C(N)=O)c1	.	5	0.95	-8	.	1.1	.
Cc1nc(S/C(=C/c2ccc(-c3ccc(C(=O)O)cc3)o2)C(=O)O)n[nH]1	.	-41	1.4	45*	.	0.55	45*
Cc1ccc(NC(=O)NCC2CCN(Cc3cccc(Cl)c3)CC2)cc1Cl	-14	-39	1.4	-322	1.1	4.2*	-87
CC(=O)Nc1ccc(SCCN2CC[C@@H](C)CCC2=O)cc1	.	13	0.87	1	.	0.99	.
Cc1c(Cl)cccc1NC(=S)NCCC(c1ccccc1)c1ccccc1	16	3	0.97	-312	0.8	4.1*	-375
